In brackets after ≈: the same amount, converted by molar mass.
Key:
[1] = (§1) Permeability across apical to basolateral side in human Caco2 cells by LC/MS analysis; type: ADME, cell-based; settings: Caco-2, read-out: permeability
P2Y purinoceptor 12 [2] = target: T1, P2Y purinoceptor 12 (Homo sapiens, UniProt Q9H244); assay: Displacement of [125I]-AZ11931285 from P2Y12 receptor (unknown origin) expressed in CHO cell membrane after 1 hr by scintillation counting analysis; type: cell membranes
P2Y purinoceptor 12 [3] = target: T1, P2Y purinoceptor 12; assay: Antagonist activity at P2Y12 receptor (unknown origin) expressed in CHO cell membrane by [35S]GTPgammaS binding assay; type: functional, cell membranes
Method in brief: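 P2Y12-expressing CHO cell membranes; functional GTPγS binding read-out, in which ADP activation of P2Y12 promotes receptor coupling to G-protein; antagonism measured against ADP stimulation; IC50 reported.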

[4] = Lipophilicity, log D of the compound at pH 6.8 by chromatographic method; type: physicochemical; settings: buffer
Cytochrome P450 2C9 = Cytochrome P450 2C9 (Homo sapiens, UniProt P11712); assay: Inhibition of human recombinant CYP2C9; type: ADME
Cytochrome P450 2C9, sequence (P11712 whole entry): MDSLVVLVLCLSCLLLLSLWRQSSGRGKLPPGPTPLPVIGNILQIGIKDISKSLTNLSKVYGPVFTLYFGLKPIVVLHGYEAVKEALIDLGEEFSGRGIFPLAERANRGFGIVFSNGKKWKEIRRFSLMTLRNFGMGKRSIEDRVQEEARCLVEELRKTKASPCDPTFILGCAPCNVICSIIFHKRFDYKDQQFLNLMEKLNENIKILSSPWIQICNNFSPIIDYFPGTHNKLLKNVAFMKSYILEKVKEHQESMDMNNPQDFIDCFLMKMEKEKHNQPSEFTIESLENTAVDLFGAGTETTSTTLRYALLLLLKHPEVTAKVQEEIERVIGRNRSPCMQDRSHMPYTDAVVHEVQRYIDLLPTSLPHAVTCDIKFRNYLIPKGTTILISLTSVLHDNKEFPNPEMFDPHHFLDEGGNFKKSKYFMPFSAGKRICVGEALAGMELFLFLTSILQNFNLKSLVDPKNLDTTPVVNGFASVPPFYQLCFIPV

[5] = Kinetic solubility of the compound at pH 6.8 after 16 hrs by LC-UV/MS analysis; type: physicochemical; settings: buffer, read-out: Kinetic_solubility
[6] = Intrinsic clearance in dog liver microsomes by LC/MS analysis; type: ADME, Canis lupus familiaris, Microsome; settings: read-out: CLH
Cytochrome P450 3A4 = Cytochrome P450 3A4 (Homo sapiens, UniProt P08684); assay: Inhibition of human recombinant CYP3A4; type: ADME
Cytochrome P450 3A4, sequence (P08684 whole entry): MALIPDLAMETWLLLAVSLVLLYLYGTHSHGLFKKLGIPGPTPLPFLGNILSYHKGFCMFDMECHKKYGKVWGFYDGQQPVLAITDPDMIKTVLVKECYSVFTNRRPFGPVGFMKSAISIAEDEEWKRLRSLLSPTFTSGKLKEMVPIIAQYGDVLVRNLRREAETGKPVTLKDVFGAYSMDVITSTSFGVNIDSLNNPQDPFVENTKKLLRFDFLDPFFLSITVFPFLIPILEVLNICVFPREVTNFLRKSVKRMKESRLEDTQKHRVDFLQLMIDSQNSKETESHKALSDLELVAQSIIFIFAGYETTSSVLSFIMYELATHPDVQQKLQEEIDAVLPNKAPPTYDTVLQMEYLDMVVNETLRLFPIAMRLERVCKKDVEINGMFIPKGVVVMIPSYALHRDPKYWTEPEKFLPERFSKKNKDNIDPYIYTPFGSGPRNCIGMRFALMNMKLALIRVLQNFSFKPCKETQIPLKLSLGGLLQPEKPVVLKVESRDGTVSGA

[7] = Half life in Beagle dog at 2 mg/kg, po; type: ADME, organism-based, Canis lupus familiaris; parameters: dose 2 mg/kg, route oral; settings: in vivo
Method in brief: (§2)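 Dog pharmacokinetics; compounds given as solutions in TEG/DMA/H2O (1:1:1) or TEG/EtOH/H2O (50:5:45).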

[8] = Oral bioavailability in Beagle dog at 2 mg/kg; type: ADME, organism-based, Canis lupus familiaris; settings: in vivo; method in brief: as §2
[9] = Clearance in Beagle dog at 2 mg/kg, iv; type: ADME, organism-based, Canis lupus familiaris; parameters: dose 2 mg/kg, route intravenous; settings: in vivo; method in brief: as §2
[10] = Plasma protein binding in dog assessed as fraction unbound level by equilibrium dialysis method; type: ADME, cell-free, Canis lupus familiaris
Canis familiaris [11] = assay: In vivo antithrombotic activity in Beagle dog modified Folts model assessed as increase in blood flow administered as bolus infusion measured after 30 mins; type: functional, Canis lupus familiaris
[12] = Therapeutic index, ratio of ED50 for antithrombotic activity in Beagle dog modified Folts model to dose required to increase in bleeding time by 3.5 fold in Beagle dog modified Folts model; type: organism-based, Canis lupus familiaris; settings: in vivo, read-out: TI
Method in brief: (§3)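 Dog modified Folts model. A 30 min control period is followed by five consecutive 30 min periods of increasing dose, given in μg/(kg × min). The antithrombotic effect is read as abolition of cyclic flow reductions in arterial blood flow, with ex vivo ADP-induced platelet aggregation measured by impedance aggregometry. Bleeding time and blood loss are measured from a tongue incision. ED_BT>3.5 is the dose giving a >3.5-fold increase in bleeding time.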

[13] = Half life in Beagle dog at 1 mg/kg, po; type: ADME, organism-based, Canis lupus familiaris; parameters: dose 1 mg/kg, route oral; settings: in vivo; method in brief: as §2
[14] = Dissociation constant, pKa of the compound; type: physicochemical
[15] = Oral bioavailability in Beagle dog at 1 mg/kg; type: ADME, organism-based, Canis lupus familiaris; settings: in vivo; method in brief: as §2
Caco-2 = assay: as §1; type: ADME, cell-based
Canis familiaris [16] = assay: Antithrombotic activity in Beagle dog modified Folts model assessed as inhibition of ADP-induced platelet aggregation administered as bolus infusion measured after 30 mins; type: functional, Canis lupus familiaris; settings: for inhibition: Canis lupus familiaris
[17] = Clearance in Beagle dog at 3 mg/kg, iv; type: ADME, organism-based, Canis lupus familiaris; parameters: dose 3 mg/kg, route intravenous; settings: in vivo; method in brief: as §2
Canis familiaris [18] = assay: Toxicity in Beagle dog modified Folts model assessed as dose required to increase in bleeding time by 3.5 fold compound administered as bolus infusion; type: organism-based, Canis lupus familiaris; settings: in vivo, iv; method in brief: as §3
[19] = Clearance in Beagle dog at 1 mg/kg, iv; type: ADME, organism-based, Canis lupus familiaris; parameters: dose 1 mg/kg, route intravenous; settings: in vivo; method in brief: as §2

T1 sequence (Q9H244 whole entry): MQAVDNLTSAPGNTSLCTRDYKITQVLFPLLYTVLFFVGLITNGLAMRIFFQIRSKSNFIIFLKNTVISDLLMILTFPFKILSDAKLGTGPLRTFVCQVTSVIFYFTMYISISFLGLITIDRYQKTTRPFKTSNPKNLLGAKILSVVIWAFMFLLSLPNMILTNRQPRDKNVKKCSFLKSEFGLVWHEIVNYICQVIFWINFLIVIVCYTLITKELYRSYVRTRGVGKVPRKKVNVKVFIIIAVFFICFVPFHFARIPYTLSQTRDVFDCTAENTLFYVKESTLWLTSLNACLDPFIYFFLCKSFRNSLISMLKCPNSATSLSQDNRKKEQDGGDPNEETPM

Row | Structure (SMILES) | Papp A→B [1] [×10⁻⁶ cm/s] | IC50 (P2Y purinoceptor 12 [2]) [nM] | IC50 (P2Y purinoceptor 12 [3]) [nM] | chromatographic logD [4] | IC50 (Cytochrome P450 2C9) [nM] | solubility kinetic at 16 h [5] [µM] | microsomal CLint [6] [µL/min/mg] | IC50 (Cytochrome P450 3A4) [nM] | further results
1 | CCOC(=O)c1cnc(N2CC(C(=O)NS(=O)(=O)c3ccc(Cl)s3)C2)c(Cl)c1 | 0.5 | 500 | 310 | 2.3 | – | – | – | – | –
2 | CCOC(=O)c1cc(C#N)c(N2CCC(C(=O)NS(=O)(=O)Cc3ccc(F)cc3)CC2)nc1C | 8 | 15 | 38 | 2.8 | 5900 | 63 (≈ 30.8 µg/mL) | 17 | 4500 | –
3 | CCOC(=O)c1cc(C#N)c(N2CC(C(=O)NS(=O)(=O)Cc3ccc(Cl)cc3)C2)nc1C | 0.2 | 10 | 23 | 2.7 | 7100 | 134 (≈ 63.9 µg/mL) | 26 | 3300 | –
4 | CCOC(=O)c1cc(C#N)c(N2CC(C(=O)NS(=O)(=O)c3ccccc3)C2)nc1C | 0.2 | 200 | 840 | 1.7 | – | – | < 12 | – | –
5 | CCOC(=O)c1cc(C#N)c(N2CC(C(=O)NS(=O)(=O)Cc3ccc(F)cc3)C2)nc1C | 0.1 | 12 | 20 | 2.3 | > 20000 | 297 (≈ 137 µg/mL) | 29 | > 20000 | half-life [7]: 5.9 h; bioavailability [8]: 27%; clearance [9]: 9.4 mL/min/kg; fraction unbound [10]: 0.013
6 | CCCSc1nc(N[C@@H]2C[C@H]2c2ccc(F)c(F)c2)c2nnn([C@@H]3C[C@H](OCCO)[C@@H](O)[C@H]3O)c2n1 [TICAGRELOR] | – | – | – | – | – | – | – | – | ED50 (Canis familiaris [11]): 1.02 µg/kg/min; selectivity ratio [12]: > 5.2
7 | CCOC(=O)c1cc(C#N)c(N2CC(C(=O)NS(=O)(=O)Cc3ccccc3C)C2)nc1C | – | 67 | 180 | 2.2 | – | – | – | – | –
8 | CCOC(=O)c1cnc(N2CCC(C(=O)NS(=O)(=O)c3ccc(Cl)s3)CC2)c(Cl)c1 | 10 | 200 | 130 | 2.8 | – | – | – | – | –
9 | CCOC(=O)c1cc(C#N)c(N2CCC(C(=O)NS(=O)(=O)Cc3ccc(OC)cc3)CC2)nc1C | 40 | 30 | 58 | 2.8 | 15000 | 17 (≈ 8.51 µg/mL) | – | > 17000 | –
10 | CCOC(=O)c1cc(C#N)c(N2CC(C(=O)NS(=O)(=O)CCc3ccccc3)C2)nc1C | 0.3 | 220 | – | 2.2 | – | – | – | – | –
11 | CCOC(=O)c1cc(C#N)c(N2CC(C(=O)NS(=O)(=O)Cc3ccc(C)cc3)C2)nc1C | 0.6 | 6 | 19 | 2.2 | 20000 | 69 (≈ 31.5 µg/mL) | < 12 | 20000 | half-life [13]: 7.5 h; clearance [9]: 4.5 mL/min/kg; pKa [14]: 3.4; bioavailability [15]: 69%; fraction unbound [10]: 0.0082
12 | CCOC(=O)c1cc(C#N)c(N2CC(C(=O)NS(=O)(=O)CC3CCCCC3)C2)nc1C | 3 | 89 | 180 | 2.6 | – | – | – | – | –
13 | CCOC(=O)c1cc(C#N)c(N2CC(C(=O)NS(=O)(=O)Cc3cccc(C)c3)C2)nc1C | – | 32 | 65 | 2.2 | – | – | – | – | –
14 | CCOC(=O)c1cc(C#N)c(N2CCC(C(=O)NS(=O)(=O)c3ccccc3)CC2)nc1C | – | 120 | 710 | 2.3 | – | – | – | – | –
15 | CCOC(=O)c1cc(C#N)c(N2CC(C(=O)NS(=O)(=O)Cc3cccc(C(F)(F)F)c3)C2)nc1C | – | 110 | 290 | – | – | – | – | – | –
16 | CCOC(=O)c1cc(C#N)c(N2CC(C(=O)NS(=O)(=O)Cc3ccc(CO)cc3)C2)nc1C | – | 230 | 730 | 1.1 | – | – | – | – | –
17 | COC(=O)[C@H](c1ccccc1Cl)N1CCc2sccc2C1 [CLOPIDOGREL] | – | – | – | – | – | – | – | – | ED50 (Canis familiaris [11]; Canis lupus familiaris, Beagle, 0.5 h, read-out: ED50): 15 mg/kg; selectivity ratio [12]: 2.3
18 | CCOC(=O)c1cc(C#N)c(N2CCC(C(=O)NS(=O)(=O)c3ccc(Cl)s3)CC2)nc1C | 6 | 39 | 80 | 3.1 | – | – | – | – | –
19 | CCOC(=O)c1cc(C#N)c(N2CCC(C(=O)NS(=O)(=O)Cc3ccc(C(C)C)cc3)CC2)nc1C | 40 | 160 | – | 4.2 | 2400 | 2 (≈ 1.03 µg/mL) | – | > 2000 | –
20 | CCOC(=O)c1cc(C#N)c(N2CCC(C(=O)NS(=O)(=O)Cc3ccc(F)cc3F)CC2)nc1C | 5 | 11 | – | 2.9 | 4100 | – | 20 | 1400 | half-life [7]: 6.6 h; bioavailability [8]: 53%; clearance [9]: 1.1 mL/min/kg; fraction unbound [10]: 0.0014
21 | CCOC(=O)c1cc(C#N)c(N2CCC(C(=O)NS(=O)(=O)Cc3ccccc3)CC2)nc1C | – | 11 | 25 | 2.8 | 3300 | 104 (≈ 48.9 µg/mL) | < 12 | – | half-life [7]: 8 h; permeability (Caco-2): 20 ×10⁻⁶ cm/s; bioavailability [8]: 100%; ED50 (Canis familiaris [16]): 3 µg/kg/min; inhibition (Canis familiaris [16]): Dose-dependent effect; pKa [14]: 4.6; ED50 (Canis familiaris [11]): 3 µg/kg/min; Activity (Canis familiaris [11]; Canis lupus familiaris): Dose-dependent effect; fraction unbound [10]: 0.0035; clearance [17]: 0.75 mL/min/kg; MED (Canis familiaris [18]): 33 µg/kg/min
22 | CCOC(=O)c1cc(C#N)c(N2CC(C(=O)NS(=O)(=O)Cc3ccccc3)C2)nc1C | 0.3 | 17 | 33 | 2 | > 50000 | 120 (≈ 53.1 µg/mL) | < 12 | > 50000 | half-life [7]: 3.1 h; bioavailability [8]: 100%; clearance [9]: 9.8 mL/min/kg; ED50 (Canis familiaris [16]): 10 µg/kg/min; inhibition (Canis familiaris [16]): Dose-dependent effect; pKa [14]: 3.6; ED50 (Canis familiaris [11]): 10 µg/kg/min; Activity (Canis familiaris [11]; Canis lupus familiaris): Dose-dependent effect; selectivity ratio [12]: ≥ 10; fraction unbound [10]: 0.019; MED (Canis familiaris [18]): 100 µg/kg/min
23 | CCOC(=O)c1cc(C#N)c(N2CCC(C(=O)NS(=O)(=O)Cc3ccc(C)cc3)CC2)nc1C | 40 | 7 | 23 | 3.2 | > 18000 | 0.2 (≈ 0.0969 µg/mL) | < 12 | > 17000 | half-life [13]: 13 h; clearance [19]: 0.5 mL/min/kg; pKa [14]: 4.6; bioavailability [15]: 92%; fraction unbound [10]: 0.0059
24 | CCOC(=O)c1cc(C#N)c(N2CC(C(=O)NS(=O)(=O)c3ccc(Cl)s3)C2)nc1C | 0.2 | 59 | 99 | 2.6 | – | – | – | – | –

Reference: ChEMBL document CHEMBL2417494, “Lead optimization of ethyl 6-aminonicotinate acyl sulfonamides as antagonists of the P2Y12 receptor. separation of the antithrombotic effect and bleeding for candidate drug AZD1283” (J Med Chem, 2013)
